From ChEMBL document CHEMBL1125890, “Synthesis, calcium-channel-blocking activity, and antihypertensive activity of 4-(diarylmethyl)-1-[3-(aryloxy)propyl]piperidines and structurally related compounds” (J Med Chem, 1991)

Key:
Rattus norvegicus [1] = assay: Antihypertensive activity expressed as change in mean arterial blood pressure (MABP) in spontaneously hypertensive rats (SHR),at 0.5-2h after 30 mg/kg oral administration; type: functional, Artery
Summary of the method: (§1)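 Adult male SHR, catheter implanted in carotid artery or abdominal aorta under anesthesia at least 24 h before dosing. Baseline pressure recorded 1-1.5 h. Compound given orally at 30 mg/kg as solution or suspension in 0.5% Tween 80/distilled H2O (v/v) or other vehicle. MABP read at 0.5, 1, 1.5, 2, 3, 4, 5 and 6 h. Average percent change from predose calculated per period. Paired one-tailed t test, p < 0.05. n = 3-6 rats unless noted.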

Rattus norvegicus [2] = assay: Antihypertensive activity expressed as change in mean arterial blood pressure (MABP) in spontaneously hypertensive rats (SHR), at 3-6h after 30 mg/kg oral administration; type: functional, Artery; summary of the method: as §1
Oryctolagus cuniculus = organism: Oryctolagus cuniculus; assay: Calcium channel-blocking activity by determined by ability to antagonize calcium-induced contractions of isolated rabbit aortic strips; type: functional; settings: Aorta, read-out: pA2 (converted)
Summary of the method: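 Rabbit aortic strips were bathed in turn in CaCl2-containing buffer, CaCl2-free buffer, then depolarizing (KCl) CaCl2-free buffer. Cumulative CaCl2 addition induced contractions, recorded with force-displacement transducers. Responses were compared without and with 1–100 nM test compound. pA2 was calculated by the Van Rossum method from at least three tissues.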

Compound | Change (Rattus norvegicus [1]) [%] | Change (Rattus norvegicus [2]) [%] | Kb (Oryctolagus cuniculus) [nM]
COc1cc(C(C)=O)ccc1OCCCN1CCC(C(C#N)(c2ccc(F)cc2)c2ccc(F)cc2)C1 (stereo unspecified) | -2 | 1 | 6.31
Fc1ccc(C(c2ccc(F)cc2)C2CCN(CCCOc3ccccc3)CC2)cc1 | -1 | -2 | 1.58
Fc1ccc(C(c2ccc(F)cc2)C2CCN(CCCOc3ccc4ccccc4c3)CC2)cc1 | -7 | -4 | 7.94
COc1cc(C(C)=O)ccc1OCCCN1CCC(C(C#N)(c2ccc(F)cc2)c2ccc(F)cc2)CC1 | -17 | -26 | 2
NC(=O)c1ccc(OCCCN2CCC(C(c3ccc(F)cc3)c3ccc(F)cc3)CC2)cc1 | -3 | -8 | 31.6
O=S(=O)(CCCN1CCC(C(c2ccc(F)cc2)c2ccc(F)cc2)CC1)c1ccccc1 | 2 | 3 | 20
COc1cc(C(C)=O)ccc1OCCCN1CCC(C(c2ccc(F)cc2)c2ccc(F)c(F)c2)CC1 (stereo unspecified) | -27 | -30 | 1.26
COc1cc(C(C)=O)ccc1OCCCN1CCC(C(c2ccc(C)cc2)c2ccc(C)cc2)CC1 | 3 | -2 | 15.8
Fc1ccc(C(c2ccc(F)cc2)C2CCN(CCCOc3cccc4ccccc34)CC2)cc1 | -6 | -7 | 5.01
COc1cc(C(C)=O)ccc1OCCCN1CCC(C(c2ccc(F)cc2F)c2ccc(F)cc2F)CC1 | -12 | -16 | 15.8
Fc1ccc(C(c2ccc(F)cc2)C2CCN(CCCOc3ccc(Cl)cc3)CC2)cc1 | -15 | -25 | 2
COc1cc(C(C)=O)ccc1OCCCN1CCC(C(c2ccccc2)c2ccc(F)cc2)CC1 (stereo unspecified) | -8 | -12 | 6.31
COc1cc(C(C)=O)ccc1OCCCN1CCC(CC(c2ccc(F)cc2)c2ccc(F)cc2)CC1 | -13 | -10 | 3.16
COC(=O)c1ccc(OCCCN2CCC(C(c3ccc(F)cc3)c3ccc(F)cc3)CC2)c(OC)c1 | -4 | -2 | 1.26
COc1ccccc1OCCCN1CCC(C(c2ccc(F)cc2)c2ccc(F)cc2)CC1 | -4 | -1 | 2.51
COc1cc(C(=O)O)ccc1OCCCN1CCC(C(c2ccc(F)cc2)c2ccc(F)cc2)CC1 | 9 | 0 | 79.4
COc1cc(C(C)=O)ccc1OCCCN1CCC(C(c2ccc(F)cc2)C2CCCCC2)CC1 (stereo unspecified) | 3 | -6 | 5.01
COc1cc(C(C)=O)ccc1OCCCN1CCC(C(c2ccc(F)c(F)c2)c2ccc(F)c(F)c2)CC1 | -28 | -35 | 2.51
COc1cc(OCCCN2CCC(C(c3ccc(F)cc3)c3ccc(F)cc3)CC2)ccc1C(C)=O | -5 | -11 | 3.16

Compound | Change (Rattus norvegicus [1]) [%] | Change (Rattus norvegicus [2]) [%] | Kb (Oryctolagus cuniculus) [nM]
Fc1ccc(C(c2ccc(F)cc2)C2CCN(CCOc3cccc4ccccc34)CC2)cc1 | -19 | -27 | 12.6
CC(=O)c1ccc(OCCCN2CCC(C(c3ccc(F)cc3)c3ccc(F)cc3)CC2)cc1 | -1 | 0 | 2.51
COc1cc(C(C)=O)ccc1OCCCN1CCC(C(NC(C)=O)(c2ccc(F)cc2)c2ccc(F)cc2)CC1 | -3 | -7 | 63.1
COc1cc(C#N)ccc1OCCCN1CCC(C(c2ccc(F)cc2)c2ccc(F)cc2)CC1 | -3 | -9 | 2
COc1cc(C(C)=O)ccc1OCCCN1CCC(CC(C#N)(c2ccc(F)cc2)c2ccc(F)cc2)C1 (stereo unspecified) | 3 | -7 | 10
COc1cc(C(C)=O)ccc1OCCCN1CCC(C(c2ccc(F)cc2)c2ccccn2)CC1 (stereo unspecified) | -3 | 3 | 158
COc1cc(C(C)=O)ccc1OCCCN1CCC(C(C(N)=O)(c2ccc(F)cc2)c2ccc(F)cc2)CC1 | 3 | 5 | 25.1
COc1cc(C(C)=O)ccc1OCCCN1CCC(C(c2ccc(Cl)cc2)c2ccc(Cl)cc2)CC1 | -3 | -9 | 2.51
COc1cc(C(C)=O)ccc1OCCCCCN1CCC(C(c2ccc(F)cc2)c2ccc(F)cc2)CC1 | -5 | -13 | 3.16
Fc1ccc(C(c2ccc(F)cc2)C2CCN(CCCSc3ccccc3)CC2)cc1 | -5 | -3 | 3.16
COc1cc(C(C)=O)ccc1OCCN1CCC(C(c2ccc(F)cc2)c2ccc(F)cc2)CC1 | -4 | 0 | 6.31
COc1cc(C(C)=O)ccc1OCCCN1CCC(C(N)(c2ccc(F)cc2)c2ccc(F)cc2)CC1 | 1 | -10 | 31.6
COc1cc(C(C)=O)ccc1OCCCN1CCC(Cc2ccc(F)cc2)CC1 | -7 | -4 | 20
COc1ccc(OCCCN2CCC(C(c3ccc(F)cc3)c3ccc(F)cc3)CC2)cc1 | -2 | -3 | 2.51
CC(=O)Nc1ccc(OCCCN2CCC(C(c3ccc(F)cc3)c3ccc(F)cc3)CC2)cc1 | -12 | -12 | 12.6
COc1cc(C(C)=O)ccc1OCCCN1CCC(C(O)(c2ccc(F)c(F)c2)c2ccc(F)c(F)c2)CC1 | -5 | -24 | 2.51
COc1cc(C(C)=O)ccc1OCCCN1CCC(C(O)(c2ccc(F)cc2)c2ccc(F)cc2)CC1 | -5 | -9 | 10
COc1cc(C(C)=O)ccc1OCCCN1CCC(C(c2ccccc2)c2ccccc2)CC1 | -20 | -12 | 6.31
Fc1ccc(C(c2ccc(F)cc2)C2CCN(CCOc3ccc4ccccc4c3)CC2)cc1 | -16 | -30 | 3.98

Compound | Change (Rattus norvegicus [1]) [%] | Change (Rattus norvegicus [2]) [%] | Kb (Oryctolagus cuniculus) [nM]
COc1cc(C(C)=O)ccc1OCCCCN1CCC(C(c2ccc(F)cc2)c2ccc(F)cc2)CC1 | -16 | -21 | 2.51
COc1cc(C(C)=O)ccc1OCCCN1CCCC(C(C#N)(c2ccc(F)cc2)c2ccc(F)cc2)C1 (stereo unspecified) | 5 | 9 | 7.94
COc1cc(C(C)=O)ccc1OCCCN1CCC(C(c2ccc(F)cc2)c2ccc(F)cc2)CC1 | -15 | -22 | 1.58
Fc1ccc(C(c2ccc(F)cc2)C2CCN(CCCOc3ccc(Br)cc3)CC2)cc1 | -3 | -17 | 1.58
N#Cc1ccc(OCCCN2CCC(C(c3ccc(F)cc3)c3ccc(F)cc3)CC2)cc1 | 8 | -11 | 5.01
COc1cc(C(C)=O)ccc1OCCCCCCN1CCC(C(c2ccc(F)cc2)c2ccc(F)cc2)CC1 | -10 | -22 | 6.31
Fc1ccc(C(c2ccc(F)cc2)C2CCN(CCCCc3ccccc3)CC2)cc1 | -5 | -9 | 2.51
Nc1ccc(OCCCN2CCC(C(c3ccc(F)cc3)c3ccc(F)cc3)CC2)cc1 | -5 | -8 | 31.6
COc1cc(C(C)=O)ccc1OCCCN1CCC(C(c2cccc(F)c2)c2cccc(F)c2)CC1 | -11 | -9 | 3.16
COc1cc(C(C)O)ccc1OCCCN1CCC(C(c2ccc(F)cc2)c2ccc(F)cc2)CC1 (stereo unspecified) | -14 | -9 | 10
COc1ccc(C(c2ccc(OC)cc2)C2CCN(CCCOc3ccc(C(C)=O)cc3OC)CC2)cc1 | 2 | 1 | 10
CCc1ccc(OCCCN2CCC(C(c3ccc(F)cc3)c3ccc(F)cc3)CC2)c(OC)c1 | -9 | -7 | 2.51
CC(C)(C)c1ccc(OCCCN2CCC(C(c3ccc(F)cc3)c3ccc(F)cc3)CC2)cc1 | -15 | -10 | 1
Fc1ccc(OCCCN2CCC(C(c3ccc(F)cc3)c3ccc(F)cc3)CC2)cc1 | -2 | -6 | 1.26
COc1cc(C(C)=O)ccc1OCCCN1CCC(=C(c2ccc(F)cc2)c2ccc(F)cc2)CC1 | -9 | -12 | 3.98
COc1cc(C(C)=O)ccc1OCCCN1CCCC(CC(C#N)(c2ccc(F)cc2)c2ccc(F)cc2)C1 (stereo unspecified) | 2 | -5 | 12.6
CN(CCCN1CCC(C(c2ccc(F)cc2)c2ccc(F)cc2)CC1)c1ccccc1 | -3 | -6 | 2
COc1ccc([C@@H]2Sc3ccccc3N(CCN(C)C)C(=O)[C@@H]2OC(C)=O)cc1 [DILTIAZEM] | -14 | -13 | 20
Fc1ccc(C(c2ccc(F)cc2)N2CCN(C/C=C/c3ccccc3)CC2)cc1 [FLUNARIZINE] | -1 | -1 | 5.01
